In ChEMBL document CHEMBL1121579, “Synthesis and adrenergic blocking effects of 2-(alkylamino)-3,4-dihydroquinazolines” (1980):

How the values were obtained:
Rattus norvegicus [1] = experiment: Decrease in mean arterial blood pressure in response to intravenous administration at 16 uM/kg of the compound.; assay type: functional, Artery
Outline: (§1)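 Male Sprague-Dawley rats, 300–350 g, anesthetized with pentobarbital sodium 40 mg/kg ip, trachea cannulated for ventilation. Drugs dissolved in 0.9% saline and injected into a cannulated external jugular vein. Poorly soluble material was given in polyethylene glycol/ethanol/water 20:10:70. n = 3 per determination.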

Rattus norvegicus [2] = experiment: Decrease in mean arterial blood pressure in response to intravenous administration at 2 uM/kg of the compound; assay type: functional, Artery; outline: as §1
Rattus norvegicus [3] = experiment: Decrease in mean arterial blood pressure in response to intravenous administration at 32 uM/kg of the compound.; assay type: functional, Artery; outline: as §1
Rattus norvegicus [4] = experiment: Decrease in mean arterial blood pressure in response to intravenous administration at 4 uM/kg of the compound; assay type: functional, Artery; outline: as §1
Rattus norvegicus [5] = experiment: Decrease in mean arterial blood pressure in response to intravenous administration at 8 uM/kg of the compound; assay type: functional, Artery; outline: as §1
Rattus norvegicus [6] = experiment: Antagonist effect to pressor response of 0.3 ug/kg of norepinephrine intravenously in rats at the dose 32 uM/kg; assay type: functional; outline: as §1
Rattus norvegicus [7] = experiment: Decrease in mean arterial blood pressure in response to intravenous administration at 64 uM/kg of the compound; assay type: functional, Artery; outline: as §1
Rattus norvegicus [8] = experiment: decrease in mean arterial blood pressure in response to intravenous administration at 16 uM/kg of the compound; assay type: functional; outline: as §1
Rattus norvegicus [9] = experiment: Decrease in mean arterial blood pressure in response to intravenous administration at 32 uM/kg of the compound; assay type: functional, Artery; outline: as §1
Rattus norvegicus [10] = experiment: Antagonist effect to pressor response of 0.3 ug/kg of norepinephrine intravenously in rats at the dose 32 uM/kg.; assay type: functional; outline: as §1
Rattus norvegicus [11] = experiment: Decrease in mean arterial blood pressure in response to intravenous administration at 64 uM/kg of the compound.; assay type: functional, Artery; outline: as §1
Rattus norvegicus [12] = experiment: Decrease in mean arterial blood pressure in response to intravenous administration at 16 uM/kg of the compound; assay type: functional, Artery; outline: as §1

SMILES | Decrease in blood pressure (Rattus norvegicus [1]) [%] | Decrease in blood pressure (Rattus norvegicus [2]) [%] | Decrease in blood pressure (Rattus norvegicus [3]) [%] | Decrease in blood pressure (Rattus norvegicus [4]) [%] | Decrease in blood pressure (Rattus norvegicus [5]) [%] | Block (Rattus norvegicus [6]) [%] | Decrease in blood pressure (Rattus norvegicus [7]) [%] | Decrease in blood pressure (Rattus norvegicus [8]) [%] | Decrease in blood pressure (Rattus norvegicus [9]) [%] | Block (Rattus norvegicus [10]) [%] | Decrease in blood pressure (Rattus norvegicus [11]) [%] | Decrease in blood pressure (Rattus norvegicus [12]) [%]
CCCN(CCC)C1=NCc2ccccc2N1 | 30.9 | 3.2 | 40 | 7.6 | 11.5 | – | – | – | – | – | – | –
NC1=Nc2ccccc2CN1 | – | 6.76 | – | 12 | 13.3 | 49.3 | 23.3 | 15 | 17.7 | – | – | –
CNC1=Nc2ccccc2CN1 | 19.7 | 4.67 | 25 | 7.7 | 12.7 | – | – | – | – | 37.8 | 33.3 | –
CN(C)C1=Nc2ccccc2CN1 | – | 0 | – | 0 | 5.67 | 10 | – | – | 12.3 | – | 24.7 | 7.3
Cc1ccc(N(CC2=NCCN2)c2cccc(O)c2)cc1 [PHENTOLAMINE] | – | – | – | – | – | 66.2 | – | – | – | – | – | –
